Data published in ChEMBL document CHEMBL3120102, “Structure-based design, synthesis and biological evaluation of novel anthra[1,2-d]imidazole-6,11-dione homologues as potential antitumor agents” (2013).

What was measured:
[1] = target: Telomerase reverse transcriptase (Homo sapiens) (UniProt O14746); experiment: Inhibition of human tert transcriptional activity assessed as SEAP activity at 100 uM after 24 hrs by SEAP reporter assay; parameters: scale not given: the % may be the effect or the level left
Telomerase reverse transcriptase (Homo sapiens), sequence (O14746 whole entry): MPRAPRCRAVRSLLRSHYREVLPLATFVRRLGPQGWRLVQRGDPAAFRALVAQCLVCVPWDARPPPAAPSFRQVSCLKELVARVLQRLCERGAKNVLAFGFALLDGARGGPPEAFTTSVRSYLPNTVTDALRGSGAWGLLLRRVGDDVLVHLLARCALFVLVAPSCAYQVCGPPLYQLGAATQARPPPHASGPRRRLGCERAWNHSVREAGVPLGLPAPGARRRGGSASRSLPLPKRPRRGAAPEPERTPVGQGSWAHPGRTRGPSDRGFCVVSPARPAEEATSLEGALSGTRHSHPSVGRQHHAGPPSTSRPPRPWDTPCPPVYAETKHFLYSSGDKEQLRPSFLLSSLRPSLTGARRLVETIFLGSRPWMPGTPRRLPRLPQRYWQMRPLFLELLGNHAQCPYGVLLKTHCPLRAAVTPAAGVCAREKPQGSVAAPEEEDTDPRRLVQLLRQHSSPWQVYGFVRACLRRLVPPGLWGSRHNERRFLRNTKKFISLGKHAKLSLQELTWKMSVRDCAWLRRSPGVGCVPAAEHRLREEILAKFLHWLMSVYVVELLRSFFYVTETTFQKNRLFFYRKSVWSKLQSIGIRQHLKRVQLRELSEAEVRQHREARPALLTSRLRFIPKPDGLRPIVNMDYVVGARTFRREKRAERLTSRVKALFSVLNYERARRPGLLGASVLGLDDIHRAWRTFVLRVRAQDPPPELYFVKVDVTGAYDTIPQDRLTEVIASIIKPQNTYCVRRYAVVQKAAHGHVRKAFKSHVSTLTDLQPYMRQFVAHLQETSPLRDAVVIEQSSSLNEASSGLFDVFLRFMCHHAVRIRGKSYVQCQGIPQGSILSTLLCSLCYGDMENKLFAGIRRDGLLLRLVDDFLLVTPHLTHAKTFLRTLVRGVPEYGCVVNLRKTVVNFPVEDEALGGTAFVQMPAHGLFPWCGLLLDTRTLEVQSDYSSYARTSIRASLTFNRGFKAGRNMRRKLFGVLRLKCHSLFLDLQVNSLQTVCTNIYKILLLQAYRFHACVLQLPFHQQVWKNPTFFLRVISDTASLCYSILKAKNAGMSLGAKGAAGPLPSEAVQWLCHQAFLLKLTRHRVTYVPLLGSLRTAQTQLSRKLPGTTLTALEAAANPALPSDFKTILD
Method in brief: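 Reporter assay for hTERT transcriptional activity using secreted alkaline phosphatase. About 2 × 10³ cells per well were grown for 24 h at 37 °C, then given fresh medium. Buffer was added to the medium: 2 M diethanolamine, 1 mM MgCl2 and 20 mM L-homoarginine. p-Nitrophenyl phosphate was added to 12 mM final. The rate of absorbance increase was read at 405 nm.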

M14 = experiment: Cytotoxicity against human M14 cells assessed as cell growth at 10 uM after 48 hrs by SRB assay; type: functional; settings: M14, 48 h, read-out: Activity
Method in brief: (§1)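 NCI 60-cell-line screen, first stage: compound at a single dose of […] (unit as printed) for 48 h. Cellular protein was measured by sulforhodamine B colorimetry. Growth was determined using a time-zero cell control and plates not exposed to drug.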

[2] = Cytotoxicity against human NCI-ADR-RES cells assessed as cell growth at 10 uM after 48 hrs by SRB assay; type: functional; settings: read-out: Activity
Method in brief: (§2)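 First stage of the NCI 60 human tumour cell line screen: a single dose is tested against every line. Cell growth is read as cellular protein by sulforhodamine B colorimetry after 48 h of drug exposure, with reference to a time-zero control and to untreated plates.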

OVCAR-8 = experiment: Cytotoxicity against human OVCAR8 cells assessed as cell growth at 10 uM after 48 hrs by SRB assay; type: functional; settings: OVCAR-8, 48 h, read-out: Activity; method in brief: as §2
KM12 = experiment: Cytotoxicity against human KM12 cells assessed as cell growth at 10 uM after 48 hrs by SRB assay; type: functional; settings: KM12, 48 h, read-out: Activity
[3] = Cytotoxicity against human UO31 cells assessed as cell growth at 10 uM after 48 hrs by SRB assay; type: functional; settings: UO-31, 48 h, read-out: Activity
Method in brief: (§3)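 First stage of the NCI 60 human tumour cell line screen, with each compound tested at a single dose of 10. Cellular protein measured by sulforhodamine B colorimetry after 48 h drug exposure. Growth is calculated against a time-zero cell control and against plates not exposed to drug.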

NCI-H226 = experiment: Cytotoxicity against human NCI-H226 cells assessed as cell growth at 10 uM after 48 hrs by SRB assay; type: functional; settings: NCI-H226, 48 h, read-out: Activity; method in brief: as §2
MDA-MB-231 = experiment: Cytotoxicity against human MDA-MB-231 cells assessed as cell growth at 10 uM after 48 hrs by SRB assay; type: functional; settings: MDA-MB-231, 48 h, read-out: Activity; method in brief: as §2
SNB-19 = experiment: Cytotoxicity against human SNB19 cells assessed as cell growth at 10 uM after 48 hrs by SRB assay; type: functional; settings: SNB-19, 48 h, read-out: Activity; method in brief: as §3
A498 = experiment: Cytotoxicity against human A498 cells assessed as cell growth at 10 uM after 48 hrs by SRB assay; type: functional; settings: A498, 48 h, read-out: Activity
HCT-116 = experiment: Cytotoxicity against human HCT116 cells assessed as cell growth at 10 uM after 48 hrs by SRB assay; type: functional; settings: HCT-116, 48 h, read-out: Activity
HOP-62 = experiment: Cytotoxicity against human HOP62 cells assessed as cell growth at 10 uM after 48 hrs by SRB assay; type: functional; settings: HOP-62, 48 h, read-out: Activity; method in brief: as §1
SF-295 = experiment: Cytotoxicity against human SF295 cells assessed as cell growth at 10 uM after 48 hrs by SRB assay; type: functional; settings: SF-295, 48 h, read-out: Activity; method in brief: as §2
SF-539 = experiment: Cytotoxicity against human SF539 cells assessed as cell growth at 10 uM after 48 hrs by SRB assay; type: functional; settings: SF-539, 48 h, read-out: Activity; method in brief: as §2
SK-OV-3 = experiment: Cytotoxicity against human SKOV3 cells assessed as cell growth at 10 uM after 48 hrs by SRB assay; type: functional; settings: SK-OV-3, 48 h, read-out: Activity; method in brief: as §2
NCI-H460 = experiment: Cytotoxicity against human NCI-H460 cells assessed as cell growth at 10 uM after 48 hrs by SRB assay; type: functional; settings: NCI-H460, 48 h, read-out: Activity; method in brief: as §2
[4] = Cytotoxicity against human OVCAR4 cells assessed as cell growth at 10 uM after 48 hrs by SRB assay; type: functional; settings: OVCAR-4, 48 h, read-out: Activity; method in brief: as §2
RXF 393 = experiment: Cytotoxicity against human RXF393 cells assessed as cell growth at 10 uM after 48 hrs by SRB assay; type: functional; settings: RXF 393, 48 h, read-out: Activity; method in brief: as §2
TK-10 = experiment: Cytotoxicity against human TK10 cells assessed as cell growth at 10 uM after 48 hrs by SRB assay; type: functional; settings: TK-10, 48 h, read-out: Activity; method in brief: as §3
HCC 2998 = experiment: Cytotoxicity against human HCC2998 cells assessed as cell growth at 10 uM after 48 hrs by SRB assay; type: functional; settings: HCC 2998, 48 h, read-out: Activity
IGROV-1 = experiment: Cytotoxicity against human IGROV1 cells assessed as cell growth at 10 uM after 48 hrs by SRB assay; type: functional; settings: IGROV-1, 48 h, read-out: Activity
SN12C = experiment: Cytotoxicity against human SN12C cells assessed as cell growth at 10 uM after 48 hrs by SRB assay; type: functional; settings: read-out: Activity; method in brief: as §2
NCI-H522 = experiment: Cytotoxicity against human NCI-H522 cells assessed as cell growth at 10 uM after 48 hrs by SRB assay; type: functional; settings: NCI-H522, 48 h, read-out: Activity; method in brief: as §2
SR = experiment: Cytotoxicity against human SR cells assessed as cell growth at 10 uM after 48 hrs by SRB assay; type: functional; settings: read-out: Activity; method in brief: as §3
PC-3 = experiment: Cytotoxicity against human PC3 cells assessed as cell growth at 10 uM after 48 hrs by SRB assay; type: functional; settings: PC-3, 48 h, read-out: Activity; method in brief: as §2
DU-145 = experiment: Cytotoxicity against human DU145 cells assessed as cell growth at 10 uM after 48 hrs by SRB assay; type: functional; settings: DU-145, 48 h, read-out: Activity; method in brief: as §1
[5] = Cytotoxicity against human OVCAR5 cells assessed as cell growth at 10 uM after 48 hrs by SRB assay; type: functional; settings: OVCAR-5, 48 h, read-out: Activity; method in brief: as §2
Malme-3M = experiment: Cytotoxicity against human MALME-3M cells assessed as cell growth at 10 uM after 48 hrs by SRB assay; type: functional; settings: read-out: Activity
SK-MEL-2 = experiment: Cytotoxicity against human SK-MEL-2 cells assessed as cell growth at 10 uM after 48 hrs by SRB assay; type: functional; settings: SK-MEL-2, 48 h, read-out: Activity; method in brief: as §2
UACC-62 = experiment: Cytotoxicity against human UACC62 cells assessed as cell growth at 10 uM after 48 hrs by SRB assay; type: functional; settings: UACC-62, 48 h, read-out: Activity; method in brief: as §3
NCI-H23 = experiment: Cytotoxicity against human NCI-H23 cells assessed as cell growth at 10 uM after 48 hrs by SRB assay; type: functional; settings: NCI-H23, 48 h, read-out: Activity; method in brief: as §2
MOLT-4 = experiment: Cytotoxicity against human MOLT4 cells assessed as cell growth at 10 uM after 48 hrs by SRB assay; type: functional; settings: MOLT-4, 48 h, read-out: Activity; method in brief: as §2
CCRF-CEM = experiment: Cytotoxicity against human CCRF-CEM cells assessed as cell growth at 10 uM after 48 hrs by SRB assay; type: functional; settings: read-out: Activity

Structure (SMILES)	Activity [1] [%]	growth at 10 µM (M14) [%]	growth at 10 µM [2] [%]	growth at 10 µM (OVCAR-8) [%]	growth at 10 µM (KM12) [%]	growth at 10 µM [3] [%]	growth at 10 µM (NCI-H226) [%]	growth at 10 µM (MDA-MB-231) [%]	growth at 10 µM (SNB-19) [%]	growth at 10 µM (A498) [%]	growth at 10 µM (HCT-116) [%]	growth at 10 µM (HOP-62) [%]	growth at 10 µM (SF-295) [%]	growth at 10 µM (SF-539) [%]	growth at 10 µM (SK-OV-3) [%]	growth at 10 µM (NCI-H460) [%]	growth at 10 µM [4] [%]	growth at 10 µM (RXF 393) [%]	growth at 10 µM (TK-10) [%]	growth at 10 µM (HCC 2998) [%]	other results
CCCSc1nc2ccc3c(c2[nH]1)C(=O)c1ccccc1C3=O	33	90	50.2	44.7	55.2	24.5	50.2	26.4	92	57.3	47.7	59.1	37.2	24	38.9	68.1	42.2	20.1	35.5	81.9	growth at 10 µM (IGROV-1): 53.7%; growth at 10 µM (SN12C): 80.4%; growth at 10 µM (NCI-H522): 72.4%; growth at 10 µM (SR): 71%; growth at 10 µM (PC-3): 66.8%; growth at 10 µM (DU-145): 69.3%; growth at 10 µM [5]: 99.7%; growth at 10 µM (Malme-3M): 88.2%; growth at 10 µM (SK-MEL-2): 79.3%; growth at 10 µM (UACC-62): 51.1%; growth at 10 µM (NCI-H23): 69.8%; growth at 10 µM (MOLT-4): 68.1%; growth at 10 µM (CCRF-CEM): 70.8%
O=C1c2ccccc2C(=O)c2c1ccc1nc(SCCN3CCCC3)[nH]c21	36	70.9	53.7	49.4	19.6	21.2	88.1	63.5	60.5	71.4	38.8	73.7	76.9	62.2	55.6	34.1	57.2	22.3	36.9	71.5	growth at 10 µM (IGROV-1): 23.2%; growth at 10 µM (SN12C): 52.9%; growth at 10 µM (NCI-H522): 81.5%; growth at 10 µM (SR): 20.2%; growth at 10 µM (PC-3): 6.9%; growth at 10 µM (DU-145): 17.9%; growth at 10 µM [5]: 87.5%; growth at 10 µM (Malme-3M): 112%; growth at 10 µM (SK-MEL-2): 107%; growth at 10 µM (UACC-62): 81%; growth at 10 µM (NCI-H23): 66.9%; growth at 10 µM (MOLT-4): 30.9%; growth at 10 µM (CCRF-CEM): -15.4%
CN(C)CCCSc1nc2ccc3c(c2[nH]1)C(=O)c1ccccc1C3=O	15	77.3	54.3	61.9	20.4	25.5	74.1	56.2	79.7	76.2	27.6	52	76	57.5	32.4	23.2	29.7	38.4	31.7	72.7	growth at 10 µM (IGROV-1): 30.9%; growth at 10 µM (SN12C): 37.7%; growth at 10 µM (NCI-H522): 69.3%; growth at 10 µM (SR): 3.09%; growth at 10 µM (PC-3): 36.7%; growth at 10 µM (DU-145): 36.4%; growth at 10 µM [5]: 87.9%; growth at 10 µM (Malme-3M): 88.2%; growth at 10 µM (SK-MEL-2): 80%; growth at 10 µM (UACC-62): 75.4%; growth at 10 µM (NCI-H23): 53.8%; growth at 10 µM (MOLT-4): -2.9%; growth at 10 µM (CCRF-CEM): 8.49%
O=C1c2ccccc2C(=O)c2c1ccc1[nH]c(=S)[nH]c21	31	101	110	140	102	97.8	83.7	108	91.3	94.3	96.3	96.7	118	91.3	103	98.6	91.6	142	112	114	growth at 10 µM (IGROV-1): 138%; growth at 10 µM (SN12C): 88%; growth at 10 µM (NCI-H522): 96.1%; growth at 10 µM (SR): 125%; growth at 10 µM (PC-3): 78.8%; growth at 10 µM (DU-145): 99.3%; growth at 10 µM [5]: 129%; growth at 10 µM (Malme-3M): 87.5%; growth at 10 µM (SK-MEL-2): 134%; growth at 10 µM (UACC-62): 84.2%; growth at 10 µM (NCI-H23): 113%; growth at 10 µM (MOLT-4): 109%; growth at 10 µM (CCRF-CEM): 61.9%
